The target of series [1] is T1, Bifunctional epoxide hydrolase 2 (Homo sapiens, UniProt P34913).
T1 sequence (P34913 whole entry): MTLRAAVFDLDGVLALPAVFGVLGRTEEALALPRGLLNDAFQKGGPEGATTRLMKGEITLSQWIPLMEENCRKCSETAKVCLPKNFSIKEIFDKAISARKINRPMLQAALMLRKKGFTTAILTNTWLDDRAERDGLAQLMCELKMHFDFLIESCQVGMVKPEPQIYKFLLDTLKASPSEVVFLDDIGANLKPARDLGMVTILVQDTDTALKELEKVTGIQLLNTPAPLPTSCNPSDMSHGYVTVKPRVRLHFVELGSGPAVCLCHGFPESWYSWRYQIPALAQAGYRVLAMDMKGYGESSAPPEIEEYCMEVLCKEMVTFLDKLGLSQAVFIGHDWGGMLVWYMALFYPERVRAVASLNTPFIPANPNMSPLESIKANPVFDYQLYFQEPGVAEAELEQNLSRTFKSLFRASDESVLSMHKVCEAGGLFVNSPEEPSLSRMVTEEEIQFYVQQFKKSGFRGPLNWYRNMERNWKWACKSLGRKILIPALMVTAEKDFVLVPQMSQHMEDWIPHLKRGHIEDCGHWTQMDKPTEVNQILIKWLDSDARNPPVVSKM
The experiment in a line: Inhibition of human soluble epoxide hydrolase.

The target in series [2] is T1, Bifunctional epoxide hydrolase 2. The format is cell-based, HUVEC.
In series [3] the target is Voltage-gated inwardly rectifying potassium channel KCNH2 (Homo sapiens, UniProt Q12809). Nature of the series: Inhibition of human ERG by patch clamp analysis. In outline:
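hERG inhibition measured by high-throughput patch clamp; percent inhibition at 30 µM.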
(The patch-clamp technique gives a direct electrical read-out from membranes.)

Series [4] can be described thus: AUC (24 hrs) in rat at 10 mg/kg, po. The format is ADME, organism-based. Further details: time < 24 hr, dose 10 mg/kg, route oral. As to conditions: plasma.
Series [5] relates to Rattus norvegicus. The experiment in a line: Antihypertensive activity against AngII-induced hypertension in telemetered rat assessed as decrease in systolic blood pressure at 50 mg/kg, po. Conditions: Artery, read-out: INH.
For a further series, the target named is Cytochrome P450 3A4 (Homo sapiens, UniProt P08684). Nature of the series: Inhibition of CYP3A4. The class given is ADME.
Series [6] has as its system Rattus norvegicus. The experiment in a line: Antihypertensive activity against spontaneously hypertensive rat assessed as decrease in mean blood pressure at 100 mg/kg, po. The format is functional, organism-based. Further details: dose 100 mg/kg.
The target in another series is Cytochrome P450 2C19 (Homo sapiens, UniProt P33261). The experiment in a line: Inhibition of CYP2C19. The class given is ADME.
Series [7] deals with Rattus norvegicus. The experiment in a line: Antihypertensive activity against AngII-induced hypertension in telemetered rat assessed as decrease in diastolic blood pressure at 50 mg/kg, po. The format is functional, organism-based. Further details: dose 50 mg/kg. Conditions: Artery. In outline:
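Sprague–Dawley rats made hypertensive by continuous AngII infusion, 65 ng/min. Dosed orally twice daily as a suspension in 0.5% carboxymethylcellulose, 0.1% Tween 80. Systolic and diastolic pressure recorded continuously by telemetry and compared against vehicle control.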

Another series addresses T2, Cytochrome P450 2B6 (Homo sapiens, UniProt P20813).
T2 sequence (P20813 whole entry): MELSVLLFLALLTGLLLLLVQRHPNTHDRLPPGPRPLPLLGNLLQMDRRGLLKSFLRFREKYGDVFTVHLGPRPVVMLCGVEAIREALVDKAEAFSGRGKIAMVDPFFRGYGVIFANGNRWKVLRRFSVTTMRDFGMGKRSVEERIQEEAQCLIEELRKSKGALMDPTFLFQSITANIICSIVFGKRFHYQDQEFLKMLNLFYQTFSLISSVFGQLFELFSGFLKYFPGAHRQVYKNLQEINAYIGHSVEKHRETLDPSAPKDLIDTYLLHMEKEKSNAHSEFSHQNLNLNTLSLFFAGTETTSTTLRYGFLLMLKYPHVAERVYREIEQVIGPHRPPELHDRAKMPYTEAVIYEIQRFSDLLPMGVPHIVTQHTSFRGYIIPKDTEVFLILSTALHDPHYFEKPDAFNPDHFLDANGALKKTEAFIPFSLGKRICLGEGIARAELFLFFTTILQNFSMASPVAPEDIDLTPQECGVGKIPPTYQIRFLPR
Nature of the series: Inhibition of CYP2B6. The format is ADME.

In the next series the target is T3, Cytochrome P450 1A2 (Homo sapiens, UniProt P05177).
T3 sequence (P05177 whole entry): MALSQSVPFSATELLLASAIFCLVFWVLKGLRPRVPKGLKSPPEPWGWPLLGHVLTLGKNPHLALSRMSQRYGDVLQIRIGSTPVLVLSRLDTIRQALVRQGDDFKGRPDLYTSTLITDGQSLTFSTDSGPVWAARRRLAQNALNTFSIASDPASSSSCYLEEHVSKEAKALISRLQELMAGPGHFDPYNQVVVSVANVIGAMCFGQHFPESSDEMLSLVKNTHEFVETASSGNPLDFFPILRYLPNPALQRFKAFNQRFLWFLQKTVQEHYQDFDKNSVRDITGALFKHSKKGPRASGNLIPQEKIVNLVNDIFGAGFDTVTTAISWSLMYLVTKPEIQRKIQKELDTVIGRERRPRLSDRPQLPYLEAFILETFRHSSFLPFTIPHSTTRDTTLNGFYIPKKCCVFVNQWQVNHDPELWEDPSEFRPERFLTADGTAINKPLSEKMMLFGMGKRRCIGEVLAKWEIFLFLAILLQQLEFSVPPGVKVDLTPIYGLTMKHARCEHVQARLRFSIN
Nature of the series: Inhibition of CYP1A2. The class given is ADME.

The target in a further series is Cytochrome P450 2C9 (Homo sapiens, UniProt P11712). Nature of the series: Inhibition of CYP2C9. The class given is ADME.
Series [8] is described as follows: Oral bioavailability in rat. Conditions: in vivo. The format is ADME, organism-based.
The subject of series [9] is Mus musculus. Nature of the series: Antidiabetic activity in diet induced obese mouse assessed as reduction in maximal glucose excursion at 100 mg/kg, po BID for 4 weeks. The format is functional, organism-based. Further details: dose 100 mg/kg. In a few lines:
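Male C57BL/6 mice fed 45% fat diet plus high fructose corn syrup (0.42 kcal/mL) for 6 weeks beforehand and throughout. Oral gavage BID for 12 weeks. After 4 weeks, intraperitoneal glucose 2 g/kg given 4 h post-dose.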

Series [10] relates to Mus musculus. Nature of the series: Inhibition of soluble epoxide hydrolase in diet induced obese mouse assessed as inhibition of EET hydrolysis at 100 mg/kg, po BID for 12 weeks measured 7 hrs post last dose.
The nature of series [11]: Oral bioavailability in cynomolgus monkey. The class given is ADME, organism-based, Macaca fascicularis. As to conditions: in vivo.

Each structure is given as a SMILES string. The source made the active and inactive calls. The calls are words filed in the database; no cut-off is given here.

Sequence of Voltage-gated inwardly rectifying potassium channel KCNH2 (Q12809 whole entry): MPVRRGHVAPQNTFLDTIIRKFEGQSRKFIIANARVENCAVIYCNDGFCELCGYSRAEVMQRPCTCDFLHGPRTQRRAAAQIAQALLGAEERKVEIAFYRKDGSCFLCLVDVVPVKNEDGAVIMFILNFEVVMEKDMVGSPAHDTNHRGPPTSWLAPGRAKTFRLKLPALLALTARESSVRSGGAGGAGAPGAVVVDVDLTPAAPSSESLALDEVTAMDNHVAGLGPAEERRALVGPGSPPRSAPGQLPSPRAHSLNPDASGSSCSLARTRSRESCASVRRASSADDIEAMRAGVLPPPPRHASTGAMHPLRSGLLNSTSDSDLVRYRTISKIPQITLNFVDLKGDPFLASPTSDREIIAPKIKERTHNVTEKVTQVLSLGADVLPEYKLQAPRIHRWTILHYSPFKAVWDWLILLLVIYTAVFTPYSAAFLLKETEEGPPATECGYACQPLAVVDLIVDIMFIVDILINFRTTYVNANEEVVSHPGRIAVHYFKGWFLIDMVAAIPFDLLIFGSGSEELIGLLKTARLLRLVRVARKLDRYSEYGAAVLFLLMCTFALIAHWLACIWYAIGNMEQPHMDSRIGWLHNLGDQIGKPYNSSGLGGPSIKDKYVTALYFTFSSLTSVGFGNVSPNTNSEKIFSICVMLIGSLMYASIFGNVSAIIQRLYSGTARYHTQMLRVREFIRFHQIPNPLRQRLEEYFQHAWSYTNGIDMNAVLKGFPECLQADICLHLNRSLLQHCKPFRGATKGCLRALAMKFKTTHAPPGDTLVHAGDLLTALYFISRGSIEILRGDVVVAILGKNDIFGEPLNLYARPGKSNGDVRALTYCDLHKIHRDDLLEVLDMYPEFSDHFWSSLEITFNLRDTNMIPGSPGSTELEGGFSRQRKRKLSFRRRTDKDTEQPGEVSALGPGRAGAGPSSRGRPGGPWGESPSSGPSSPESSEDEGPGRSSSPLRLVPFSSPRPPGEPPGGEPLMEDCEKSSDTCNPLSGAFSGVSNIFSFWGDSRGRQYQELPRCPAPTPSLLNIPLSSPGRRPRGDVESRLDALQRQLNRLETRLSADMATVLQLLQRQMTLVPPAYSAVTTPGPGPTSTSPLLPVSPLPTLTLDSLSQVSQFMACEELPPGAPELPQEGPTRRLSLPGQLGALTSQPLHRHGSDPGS
Sequence of Cytochrome P450 2C19 (P33261 whole entry): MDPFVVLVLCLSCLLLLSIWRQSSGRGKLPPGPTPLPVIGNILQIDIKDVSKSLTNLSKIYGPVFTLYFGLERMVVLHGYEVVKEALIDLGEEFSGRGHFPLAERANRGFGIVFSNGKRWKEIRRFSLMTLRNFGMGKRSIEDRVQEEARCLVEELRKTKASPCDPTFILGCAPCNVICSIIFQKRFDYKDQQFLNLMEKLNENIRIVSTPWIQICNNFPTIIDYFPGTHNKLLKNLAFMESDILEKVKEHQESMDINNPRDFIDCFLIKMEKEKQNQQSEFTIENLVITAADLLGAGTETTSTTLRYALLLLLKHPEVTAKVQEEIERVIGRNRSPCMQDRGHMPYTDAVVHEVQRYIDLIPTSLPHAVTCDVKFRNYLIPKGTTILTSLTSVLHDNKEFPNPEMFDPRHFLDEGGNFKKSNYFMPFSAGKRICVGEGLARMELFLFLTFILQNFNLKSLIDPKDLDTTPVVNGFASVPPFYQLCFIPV
Sequence of Cytochrome P450 3A4 (P08684 whole entry): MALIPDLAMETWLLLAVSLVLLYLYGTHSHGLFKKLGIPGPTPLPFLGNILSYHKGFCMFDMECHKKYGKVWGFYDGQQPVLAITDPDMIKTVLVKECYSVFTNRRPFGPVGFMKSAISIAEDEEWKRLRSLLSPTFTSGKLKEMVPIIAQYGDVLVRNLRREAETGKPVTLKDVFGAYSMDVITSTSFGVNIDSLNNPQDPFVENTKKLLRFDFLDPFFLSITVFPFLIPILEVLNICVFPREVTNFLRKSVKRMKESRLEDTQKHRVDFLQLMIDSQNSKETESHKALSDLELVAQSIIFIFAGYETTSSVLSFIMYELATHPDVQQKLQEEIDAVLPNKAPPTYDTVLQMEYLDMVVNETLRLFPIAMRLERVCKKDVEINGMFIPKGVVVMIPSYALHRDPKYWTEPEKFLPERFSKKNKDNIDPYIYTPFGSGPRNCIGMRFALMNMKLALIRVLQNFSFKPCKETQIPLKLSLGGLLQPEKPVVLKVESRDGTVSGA
Sequence of Cytochrome P450 2C9 (P11712 whole entry): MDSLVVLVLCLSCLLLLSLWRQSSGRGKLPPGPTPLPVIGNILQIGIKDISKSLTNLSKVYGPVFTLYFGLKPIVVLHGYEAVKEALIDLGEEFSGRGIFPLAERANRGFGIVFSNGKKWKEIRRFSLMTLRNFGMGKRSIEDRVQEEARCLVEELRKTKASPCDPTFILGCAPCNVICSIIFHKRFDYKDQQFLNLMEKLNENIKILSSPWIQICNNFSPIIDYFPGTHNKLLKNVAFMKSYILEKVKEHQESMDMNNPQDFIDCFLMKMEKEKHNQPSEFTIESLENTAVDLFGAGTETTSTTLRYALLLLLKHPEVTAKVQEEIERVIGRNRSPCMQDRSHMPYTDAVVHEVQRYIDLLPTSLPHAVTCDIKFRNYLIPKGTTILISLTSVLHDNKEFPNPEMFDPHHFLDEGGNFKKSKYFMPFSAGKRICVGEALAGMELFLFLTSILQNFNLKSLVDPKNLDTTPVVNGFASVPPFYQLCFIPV

With `CC(=O)N1CCC(NC(=O)NC2C3CCC2CC3)CC1` (stereo not given), the concentration for half-maximal inhibition (IC50) – broadly, the point on the concentration scale where inhibition reaches its midpoint – stood at 14 nM in [1] and 120 nM in series [2].

Turning to `CC(=O)N1CCC(NC(=O)NC2CCC(F)(F)CC2)CC1`, the midpoint of inhibition in [1], the IC50, lay at 185 nM.

For the molecule `CC(C)S(=O)(=O)N1CCC(NC(=O)Nc2ccc(C(F)(F)F)cc2)CC1`, the “inhibition (INH)” value in series [3] amounted to 13%. Moreover, in series [4], the exposure (AUC) (as a rule, the area under the concentration-time curve, a measure of exposure) at 24 h was 5890 ng·h/mL.

On to `O=C(Nc1ccc(OC(F)(F)F)cc1)NC1CCN(C(=O)c2cccnc2)CC1`, for which the “inhibition (INH)” value in series [3] was found to be 57%. In addition, the AUC at 24 h in series [4] was determined as 11300 ng·h/mL. The midpoint of inhibition in series [2], the IC50, lay at 6.7 nM.

On to `CC(=O)N1CCC(NC(=O)NC2CCCCCC2)CC1`, for which the IC50 in series [1] came to 0.8 nM; in series [2] it was 27 nM. Also, the “inhibition (INH)” value in [3] is 9%. In [4], this molecule came in with an AUC at 24 h of 7840 ng·h/mL.

On to `CS(=O)(=O)N1CCC(NC(=O)NC23CC4CC(CC(C4)C2)C3)CC1`, for which the 50% inhibitory concentration (IC50) in series [1] turned out to be 1.9 nM; in series [2], 3.9 nM. The “inhibition (INH)” value in [3] is given as -2.8%. The same molecule displayed an exposure (AUC) at 24 h in series [4] of 640 ng·h/mL.

`O=C(NC1CCCCC1)NC1CCN(C(=O)c2ccccn2)CC1`: the IC50 in series [1] is 6.4 nM; in [2], 67 nM. Besides, the “inhibition (INH)” value in series [3] worked out at 3.4%. The molecule further yielded an exposure (AUC) at 24 h in [4] of 8320 ng·h/mL.

In series [4], `CS(=O)(=O)N1CCC(NC(=O)Nc2ccc(C(F)(F)F)cc2)CC1` gave an AUC at 24 h of 6850 ng·h/mL.

`CC(=O)N1CCC(NC(=O)NC2CC3(C)CCC2CC3)CC1` (stereo not given): the half-maximal inhibitory concentration (IC50) was 25 nM in [1] and 300 nM in series [2]. In series [4], this molecule had an AUC at 24 h of 1480 ng·h/mL.

The molecule `CC(=O)N1CCC(NC(=O)NC23CC4CC(F)(CC(F)(C4)C2)C3)CC1` registered a 50% inhibitory concentration (IC50) in series [1] of 58 nM.

Molecule `CC(=O)N1CCC(NC(=O)NC23CC4(F)CC(F)(CC(F)(C4)C2)C3)CC1` returned an IC50 in [1] of 120 nM.

For `CC(C)S(=O)(=O)N1CCC(NC(=O)Nc2ccc(OC(F)(F)F)cc2)CC1`, the “inhibition (INH)” value in series [3] stood at 11%. Moreover, in series [4], the AUC at 24 h was 7300 ng·h/mL. Further, the 50% inhibitory concentration (IC50) in series [2] was found to be 64 nM.

On to `CC(=O)N1CCC(NC(=O)NC2CCC(C)(C)CC2)CC1`, for which the 50% inhibitory concentration (IC50) in [1] is 6 nM; in series [2], 38 nM. Further, the “inhibition (INH)” value in series [3] is recorded as 0.8%.

Consider `CC(=O)N1CCC(NC(=O)Nc2cccc(C(F)(F)F)c2)CC1`, for which, in series [3], the “inhibition (INH)” value was determined as 10%. In series [4], this molecule came in with an area under the curve (AUC) at 24 h of 19600 ng·h/mL. For the same molecule, the midpoint of inhibition in series [2], the IC50, lay at 226 nM.

Take `CC(=O)N1CCC(NC(=O)NC2CCC(C(C)(C)C)CC2)CC1` (stereo not given): the values for the IC50 in series [1] and in series [2] were 13 nM and 270 nM, respectively. The “inhibition (INH)” value in [3] is 7%. In series [4], this molecule showed an AUC at 24 h of 1780 ng·h/mL.

As to `CC(=O)N1CCC(NC(=O)NC23CC4CC(CC(C4)C2)C3)CC1` [AR9281], the inhibition in vivo at 50 mg/kg in the series on Rattus norvegicus [5] was 8%. Besides, the “inhibition (INH)” value is reported as “Not Active” on Cytochrome P450 3A4; “Not Active” on Cytochrome P450 2C19; “Not Active” against Cytochrome P450 2B6; below 8% in series [3]; “Not Active” against Cytochrome P450 1A2; “Not Active” against Cytochrome P450 2C9. Also, in the series with Rattus norvegicus [6], the outcome was inactive. In addition, the outcome with Rattus norvegicus [7], with Mus musculus [9] and in the series on Mus musculus [10] was Active. The same molecule gave an AUC at 24 h in series [4] of 720 ng·h/mL. In addition, the bioavailability (commonly the share of a dose that reaches the circulation, judged against a reference dose that is usually intravenous) in series [8] is 100%; in [11], 25%.

Regarding `CC(=O)N1CCC(NC(=O)NC2CCCCC2)CC1`, in series [1], the IC50 was determined as 29 nM.

Regarding `CC(=O)N1CCC(NC(=O)Nc2ccc(C(F)(F)F)cc2)CC1`, the AUC at 24 h in series [4] is 13100 ng·h/mL.

These data come from ChEMBL document CHEMBL1667772 (Bioorg Med Chem Lett, 2011).
